Compound activity (PubChem)
H9c2 TAG inh: inhibitors of triacylglycerol accumulation; H9c2 cells, Nile Red lipid (TAG) fluorescence; cells loaded with 200 µM oleic acid; AID 651582; inhibition, % at 12.5 µM; 230,000 compounds, 0.66% hits;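 active = pattern-corrected inhibition of lipid staining of at least 50% with the nuclear-stain viability signal not falling by more than 50%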;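 note: 0% = DMSO wells and 100% = triacsin C control wells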
GRK2 aptamer HTS: inhibitors of human GRK2 displacing RNA aptamer. P25098. bead flow cytometry, FAM-aptamer displacement from GRK2. inhibition of aptamer binding, % at 10 µM. 330,000 compounds, 0.59% hits;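 active = inhibition of aptamer binding above 40%, roughly 3 SD of noise, on plates passing a quality check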;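 note: median bead fluorescence of bound FAM aptamer so fluorescent compounds give negative values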
Lipid droplet: modulators of hepatic lipid droplet formation; 240,000 compounds, 0.4% hits; AML12 mouse hepatocytes, oleate lipid droplets, BODIPY imaging; inhibition, % at 6.5 µM;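 active = lipid droplet intensity inhibited by at least 50%, with more than 500 cells counted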
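Test system: AML12 mouse liver cells; schedule: overnight exposure; technique: high-content imaging of BODIPY-stained droplets and DAPI nuclei; read-out: % inhibition of corrected integrated BODIPY droplet signal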
Arr AP2 block: inhibitors of human beta-arrestin and AP2 interaction. FITC-arrestin peptide / GST-AP2 beads, flow cytometry; AP2 beta2 appendage carries R879A mutation. inhibition, % at 10 µM. 340,000 compounds, 0.31% hits. AID 504490;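 active = inhibition above a set limit, near 3 SD of compounds lacking own fluorescence, cut at about 54% in these data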;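 note: plate controls were DMSO wells for no effect and 5 µM unlabelled arrestin peptide for full effect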
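System: GST-AP2 R879A glutathione beads. Medium: PBS with 0.05% Tween 20 and 0.1% BSA. Also added: FITC-arrestin peptide, 50 nM. Incubation: 12 min plus 1 h, RT. Measured by: high-throughput flow cytometry of beads, ex 488, em 535 nm. Evaluation: percent drop in bead-associated FITC signal.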
Beta2AR agonist: human beta-2 adrenergic receptor agonism by FAP; P07550; Am2.2-beta2AR cells, FAP receptor internalization, flow cytometry; response, % (test concentration not listed); 340,000 compounds, 0.43% hits;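 active = response above a set limit, near 3 SD of response in nonfluorescent compounds, cut at about 42% in these data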
Target sequence (P07550 whole entry, looked up): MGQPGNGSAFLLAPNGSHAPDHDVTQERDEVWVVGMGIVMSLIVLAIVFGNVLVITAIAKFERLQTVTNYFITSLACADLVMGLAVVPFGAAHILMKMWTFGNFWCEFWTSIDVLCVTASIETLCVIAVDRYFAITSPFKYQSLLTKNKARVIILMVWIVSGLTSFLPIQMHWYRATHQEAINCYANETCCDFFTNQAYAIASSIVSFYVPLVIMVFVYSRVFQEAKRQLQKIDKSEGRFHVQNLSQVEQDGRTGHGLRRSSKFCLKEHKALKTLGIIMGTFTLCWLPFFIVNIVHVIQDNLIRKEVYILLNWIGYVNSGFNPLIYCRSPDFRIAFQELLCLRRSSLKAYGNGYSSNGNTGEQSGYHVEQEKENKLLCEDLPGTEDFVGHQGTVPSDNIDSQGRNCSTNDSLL
NTR1 ag: agonists of human neurotensin receptor NTR1. NTR1-U2OS beta-arrestin-GFP spot imaging, agonist mode. activation, % at 20 µM. 330,000 compounds, 0.17% hits. P30989;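 active = activation at or above 40% of the spot to cytoplasm intensity ratio, with at least 20 cells analyzed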;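 note: 0% = DMSO without peptide and 100% = 100 nM NTR1 peptide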
GRK2 CP1: confirmation of human GRK2 inhibitors displacing RNA aptamer. shares compounds with GRK2 aptamer HTS. bead-bound GRK2, FAM-aptamer displacement, flow cytometry. aptamer displacement, % at 10 µM. 2,000 compounds, 4% hits. AID 504451;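 active = aptamer displacement above 40%, near three times the noise of non-fluorescent compounds, on plates passing quality checks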;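 note: negative values mostly reflect intrinsic compound fluorescence rather than true enhancement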
Aptamer quench 1: quenches fluorescent RNA aptamer, GRK2 hit artifact; shares compounds with GRK2 aptamer HTS; Fluorescent RNA aptamer beads, quenching, flow cytometry; hits give high values; fluorescence change (kMESF span), kMESF (test concentration not listed); 110 tested, under 10 active; AID 504521;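 active = compounds whose bead fluorescence drops by more than 37 kMESF across the dose range, marking them as dye quenchers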
FAM quench CP1: quenches fluorescent RNA aptamer, GRK2 hit artifact. shares compounds with GRK2 aptamer HTS. Carboxyfluorescein RNA aptamer on beads, flow cytometry quenching; hits give low values. fluorescence response (% of DMSO), % at 10 µM. 2,000 tested, under 10 active;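 active = compounds that quench the bead-bound fluorescent RNA probe, cutting fluorescence to under half of the solvent control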;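 note: counterscreen run without GRK2 so only probe quenching by compound is measured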
Active calls of the source: *; · = no result given. An excerpt weighted towards active compounds, which were near 2% of everything screened.

SMILES	H9c2 TAG inh	GRK2 aptamer HTS	Lipid droplet	Arr AP2 block	Beta2AR agonist	NTR1 ag	GRK2 CP1	FAM quench CP1	others
Cc1ccc(OCCCN2CCOCC2)cc1	18.8	3.0	-1.9	-9.1	-4.7	-0.4	·	·
COc1ccc(CCN(C)C(=O)c2cc(-c3ccccc3)nc3ccccc23)cc1OC	0.4	0.0	-3.1	5.7	3.5	0.7	·	·
O=CN1c2ccccc2CSc2ccccc21	-10.4	74.0*	·	37.1	1.9	-1.2	-4.0	100.3
CC(=O)C1CCC2C3CC(O)C4=CC(=O)CCC4(C)C3C(=O)CC12C (configuration not stated)	-1.5	·	·	27.1	-13.2	·	·	·
O=C(CSc1ccc(F)cc1)NCC1(N2CCOCC2)CCCCC1	-17.9	0.0	·	1.3	-6.2	0.2	·	·
COCCN(CC(=O)Nc1ccccc1C(F)(F)F)C(=O)/C=C/c1ccc2ccccc2n1	-10.0	0.0	·	-13.0	-3.3	0.4	·	·
Cc1ccccc1C(=O)Nc1cccc(NC(=O)c2ncn[nH]2)c1	·	99.0*	0.0	-3.9	-4.2	0.2	16.4	97.9
CC1=NN(c2ccccc2)C(=O)/C1=C\c1cn(CCC#N)nc1-c1ccc(Cl)cc1	8.1	4.0	-6.8	3.8	13.4	13.8	·	·
O=C1N[C@H](Cc2ccccc2)COC(=O)[C@@H](Cc2ccc(F)cc2)CC/C=C/C[C@H]1CC(=O)N(CCO)Cc1ccccc1	16.0	1.0	·	-3.8	5.5	27.1	·	·
NS(=O)(=O)c1cccc(NC(=O)c2cccnc2Oc2ccccc2)c1	9.3	2.0	1.0	-17.4	-0.3	0.9	·	·
Cc1ccc(SCC(=O)NCCC2=CCCCC2)cc1	8.7	45.0*	·	18.5	1.0	0.1	-0.7	95.8
COCCNC(=O)COC(=O)c1cccnc1SC	-14.8	1.0	-11.8	6.5	-7.8	0.7	·	·
CCN(C(=O)CSc1nncn1-c1ccccc1)C1CCS(=O)(=O)C1 (configuration not stated)	3.2	0.0	·	12.1	-3.2	-0.1	·	·
COc1ccc(-c2cc3nc(-c4ccccc4)cc(N4CCN(C(C)=O)CC4)n3n2)cc1	30.7	·	·	·	·	·	·	·
CCOC(=O)Nc1sc(C)nc1-c1ccccc1	·	44.0*	·	-8.0	-3.8	-1.4	-4.5	97.0
Cc1ccc(CSc2nc3ccncc3[nH]2)cc1	-12.7	78.0*	·	2.8	9.2	-0.8	0.7	100.4
C[C@H](CO)N1C[C@H](C)[C@@H](CN(C)C(=O)Nc2ccc(C(F)(F)F)cc2)Oc2ccc(NC(=O)CCC(F)(F)F)cc2C1=O	·	0.0	·	19.1	-0.9	-0.9	·	·
Cc1ccc(OC(C)C(=O)Nc2ccccc2C(=O)N2CCN(C)CC2)cc1 (configuration not stated)	-2.8	0.0	-14.1	2.9	-1.3	2.1	·	·
Cc1ccc(CSc2nc3c(c(SCC(=O)O)n2)CCCC3)cc1	6.6	1.0	·	-6.8	-9.8	1.0	·	·
CC(C)NC(=O)NC(=O)COC(=O)/C=C/c1ccccc1[N+](=O)[O-]	-2.8	100.0*	2.5	2.2	5.6	0.2	0.6	101.9
CCCC[N+](C)(C)CCC(=O)NC(C)(C)CS(=O)(=O)[O-]	-1.0	40.0	·	-4.3	3.1	0.1	27.1	102.7	Aptamer quench 1=-236
COc1ccc(C(C(=O)NC(C)(C)C)N(Cc2ccco2)C(=O)CCC(=O)Nc2ccccn2)cc1 (configuration not stated)	·	0.0	11.0	-12.5	-5.0	0.9	·	·
Cc1oc(-c2ccc(Cl)cc2)nc1CN1CCCC(C(=O)NCc2ccccn2)C1 (configuration not stated)	·	0.0	·	-0.8	-3.7	-0.8	1.4	92.8
CCn1c(=O)c(C(=O)NNC(=O)c2cccc(Cl)c2)c(O)c2ccccc21	·	54.0*	-8.7	-5.3	5.5	2.8	-8.7	105.0
CCNC(=O)N1CCOCC1	·	45.0*	-7.2	5.7	-6.5	-0.6	-6.2	100.0
SMILES	H9c2 TAG inh	GRK2 aptamer HTS	Lipid droplet	Arr AP2 block	Beta2AR agonist	NTR1 ag	GRK2 CP1	FAM quench CP1	others
CCN(CC)C(=O)C1=C(C)N(CCCOC)C(=O)C(CC(=O)NC2CC2)C1 (configuration not stated)	-2.8	·	·	·	·	·	·	·
CC1Cc2ccccc2N1C(=O)CNCCCN(C)C (configuration not stated)	·	2.0	11.0	8.4	1.6	-0.3	·	·
O=C(NC1CCC(O)CC1)c1ccc(NS(=O)(=O)c2cccc([N+](=O)[O-])c2)cc1 (configuration not stated)	1.7	0.0	·	-17.9	-2.3	-2.7	·	·
CN1C2=CC=CC=CC2=[N+](C)C12C([N+](=O)[O-])=CC(=[N+]([O-])[O-])C=C2[N+](=O)[O-] (configuration not stated)	15.2	48.0*	1.6	-9.7	18.5	3.9	2.7	99.7
COCCn1c(=S)[nH]c2cc(C(=O)N3CCN(Cc4ccc5c(c4)OCO5)CC3)ccc2c1=O	3.0	45.0*	·	0.7	-5.2	-0.5	2.2	100.6
O=C(O)CC/C(=C\c1ccc(N2CCCC2)c([N+](=O)[O-])c1)c1nc2ccccc2s1	9.1	71.0*	-11.2	-7.9	-5.0	4.0	-4.8	99.7
CCOc1cc2[nH]c(=O)n(CCCCCC(=O)NCc3ccco3)c(=O)c2cc1OCC	4.2	0.0	-5.6	26.0	4.1	-0.7	·	·
COCCN(C(=O)COC(=O)C(C)(C)Oc1ccc(Cl)cc1)c1c(N)n(Cc2ccccc2)c(=O)[nH]c1=O	-3.2	·	·	-41.0	-0.1	·	·	·
CCN(CC)c1ccc(/C=N/NC(=O)c2ccco2)c(O)c1	36.2	10.0	-4.1	8.0	40.4	1.2	·	·
CCOc1ccc(-n2nc(C(=O)NC3CCCCC3)c3ccccc3c2=O)cc1	·	81.0*	-7.3	-5.0	0.4	1.5	-3.9	101.5
Cc1cc(-c2cccnc2)c(C#N)c(SCC#N)n1	·	84.0*	-3.8	2.9	-15.8	-0.9	0.8	98.1
Cc1ccc(-c2cn3nc(-c4ccccc4)c(-c4ccccc4)nc3n2)cc1	-2.4	66.0*	17.8	34.5	-136.7	2.5	3.2	102.8
CCN(CC(=O)Nc1c(F)cccc1F)C(=O)c1nn(C)c(=O)c2ccccc12	-1.5	4.0	·	-5.3	-8.8	-1.6	·	·
CC(=O)COc1coc(CN2CCN(c3ccc(F)cc3)CC2)cc1=O	·	99.0*	10.3	23.7	-1.3	0.2	18.7	95.7
C=CCN1C(=O)c2ccc(C(=O)N3CCN(S(=O)(=O)c4cc(C)ccc4C)CC3)cc2C1=O	-10.1	4.0	·	6.7	-2.6	0.2	·	·
O=c1[nH]c(CSc2nnc(-c3ccncc3)n2Cc2ccco2)nc2ccccc12	·	0.0	·	3.3	-6.6	-0.2	·	·
CCCc1ccc(OCc2ccc(C(=O)N3CCN(c4ccccn4)CC3)o2)c(OC)c1	·	47.0*	-32.0	4.3	-0.1	22.4	2.5	96.4
